Experimental data published in the RNAGym collection of RNA variant scans (doi:10.1126/science.aae0568).
Fewer inactive variants are shown than the library holds.

B1: tRNA (parent)
chain: GUUCCGUUGGCGUAAUGGUAACGCGUCUCCCUCCUAAGGAGAAGACUGCGGGUUCGAGUCCCGUACGGAACG

Variants of: B1
Assay: yeast fitness relative to wild type (ratio to wild type); higher = fitter; tRNA-Arg(CCU), competitive growth, 37 C, YPD
Procedure, shortened: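 Amplicons of the tRNA-Arg(CCU) gene were sequenced, 100-nucleotide paired-end, from the start population and from each end population of a pooled yeast competition. The competition, in six parallel replicates, lasted 24 hours in YPD at 37°C. Fitness relative to wild type was calculated from changes in genotype frequencies. Genotypes had to have ≥ 100 starting reads, and estimates < 0.5 were set to 0.5.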

Point of comparison: GUUCCGUUGGCGUAAUGGUAACGCGUCUCCCUCCUAAGGAGAAGACUGUGGGUUCGAGUCCCGUACCGAACG [C49U G67C], yeast fitness 0.851. Against it:
- GUUCCGUUGGCGUAACGGUAACGCGUCUCCCUCCUAAGGAGAAGACUGCGGGUUCGAGUCCCGUACGGGGCG [U16C A69G A70G] — lower, 0.745
- GUUCCGUUGGCGUAAUGGUAACGUGUCUCCCUCCUAAGGAGAAGCCUGCGGGUUCGAGUCCCGUACGGCACG [C24U A45C A69C] — lower, 0.619
- GUUCCGUUGGCGUAAUGGUAAGGCGUCUCCGUCCUAAGGAGAAGACUGCGGGUUCGAGUCCUGUACGCAACG [C22G C31G C62U G68C] — lower, ≤ 0.5
- GUUCCGUUGACGUACUGGUAACGCAUCUCCCUCCUAAGGAGAAGACUGCGGGUUCGAGUCCCGUAUGGAACG [G10A A15C G25A C66U] — lower, 0.543
- GUUGCGUCGGCGUAAUGGUAACGCGUCUCCCUCCUAAGGAGAAGACUGCGGGUUCGAGGCCCGUACGGAACG [C4G U8C U59G] — lower, ≤ 0.5
- GUUCCGUUGGCGUAAUGGUAACGCGUCUGCCUCUUAAGGAGAAGACUGCGGGUUCGAGUCCCGUACGGAACG [C29G C34U] — lower, 0.561
- GUUCCGUUGGCAUAAUGGUAACGCGUCUCCCUCCUAAGGAGAAGACUGCGGGUUCGAGUACCGUACGGAGCG [G12A C60A A70G] — lower, ≤ 0.5
- GUUCCGUUGGCGUAAUGGUAGCGCGUCUCCCCCCUAAGGAGAAGACUGCGGGUUCGAGGCUCGUAUGGACCG [A21G U32C U59G C61U C66U A70C] — lower, 0.572
- GUUCCGUUGGCGUAAUGGUAACGUGUCUCGCUCCUAAGGAGAAGAGUGCGGAUUCGAAUCCCGUACGGAACG [C24U C30G C46G G52A G58A] — lower, 0.559
- GUUCCGUUGGCGUAAUGGUAACGCGUCUCCCUCCUAUGGAGAAGUCCGCGGGUUCGAGUCCGGUACGGAACG [A37U A45U U47C C62G] — lower, ≤ 0.5
- GUUUCGUUGGCGUAAUGGUAACGCGUCUCCCUCCUAAGUAGAAGACUGCGGGUUCGAGUCCCGUACGGAACG [C4U G39U] — lower, 0.834
- GUUCGGUUGGCGUAAUGGUAACGCGUCUGCCUCCUAAGGAGACGACUGCGGAUUCGAGUCCCGUACAGAACG [C5G C29G A43C G52A G67A] — lower, ≤ 0.5
- GUUCCGUUGGCGUAAUGGUAACGCGUCUCACUCCUAAGGAGAAGUCUGCGGGUUUGAGUCCCGUACGGAACG [C30A A45U C55U] — lower, 0.589
- GUUGCGUUGGCGUAAUGGUAAAGCGUUUCCCUCCUAAGGAGAAGACUGCGGGUUCGAGUCCCCUACGGAACG [C4G C22A C27U G63C] — lower, 0.735
- GUUGCGCUGGCGUAAUGGUAACGCGUAUCCCUCCUAAGGAGAAGACUGCGGGUUCGAGUCCCGUAAGGAUCG [C4G U7C C27A C66A A70U] — lower, ≤ 0.5
- GUUCCGUUGGCAUAAUGGUAACGCGUUUCCCUCCUAAGGAGAAGACUGUGGGUUCGAGUCCCGUACGGAACG [G12A C27U C49U] — lower, 0.611
- GUUCCGUUGGCGUAAUGGUAACGCGUCUCCCUCCUAAGGAGAAGACUGCUGGUUCGAGUCCCGUACGGCACG [G50U A69C] — higher, 0.958
- GUUCCGUUGGCGUAAUGGUAACGCGUCUCCCUCGUAGAGAGAAGACUGCAGGUUCGAGUCCCGUACGGAACG [C34G A37G G38A G50A] — lower, ≤ 0.5
- GUUCCGUUGGCGUAACGGUAACGCGUCUCCCUCAUAGGGAGAAGACUGCGGGUUCGAGUCCCGUACGGAACG [U16C C34A A37G] — lower, ≤ 0.5
- GUUCGGUUGGCGUAGUGGUAACGGGUCUCCCACGUAAGGAGAAGACUGCGGGUUCGAGUCCCGUACGAUUCG [C5G A15G C24G U32A C34G G68A A69U A70U] — lower, 0.516
- GUUCCGUUGGCGUAAUGGUGACGCGUCUCCCUCCUAAGGAGAAGACUGCGGGUUCGAGUCCCGUACUGCACG [A20G G67U A69C] — lower, ≤ 0.5
- GUUCCGUUGGCGUAAUGGUAACGCGUUUCCCUCCUAAGGAGAAGCCUACGGGUUCGUGUCCCGUACAGAACG [C27U A45C G48A A57U G67A] — lower, ≤ 0.5
- GUUCCGUUGGCGUAAUGGUUACGCGUCUCCCUCCUAACGAGAAGACUGCGGGUUCGAGUCCCGUGCGGAACG [A20U G38C A65G] — lower, ≤ 0.5
- GUUCCGUUGGCGUAAUGGUAACGCGUCUCCCUCCUAAGGAGAAGACUGUGGGUGCGAGUCUCGUACGGAACG [C49U U54G C61U] — lower, ≤ 0.5
- GUUCCGCUGGCGUAAUGGUAACGCGUCUCCCUCCUACGGAGAAGACUGCGGGUUCGAGUGCCAUUCGGACCG [U7C A37C C60G G63A A65U A70C] — lower, ≤ 0.5
- GUUCCGUUGGCGUAAUGGUAACGCGUCUCGCUCCUAACGAGAAGACUGCGGGUUCGAGUCCCGUACGGAACG [C30G G38C] — lower, 0.741
- GUUCCGUUGGCGUACUGGUAACGCGUCUCCCUCCUGAGGAGAAGACCGCGGGUUAGAGUCCCGUACGGAACG [A15C A36G U47C C55A] — lower, ≤ 0.5
- GUUCCGUUGGCGUAAUGGUGACGCGUCUCCCUCCUAAGGAGAAGACUGCGGGUUCGACUCCCGUACGGAACG [A20G G58C] — higher, 1
- GUUCCGUUGGCGUAAGGGUAACGCGUCUCCCUCCUAAGGAGAAGACUGCGGGUUCGAGGCCCGUACGGAACG [U16G U59G] — lower, 0.78
- GUUCCGGUGGCGUAAUGGUAACGCGUCUCUCUCCUGAGGAGAAGACUGCGGGUUGGAGUCCCGUACGGAACG [U7G C30U A36G C55G] — lower, ≤ 0.5
- GUUCCGUUGGUGCAAUGGUAACGCGUCUCUCUCCUAAGGAGAGGACUGCGGGUUCGAGUCCCGUACGGAACG [C11U U13C C30U A43G] — lower, ≤ 0.5
- GUUCCGUUGGCGCAAUGGUAACGCGUCUCCCUCCUAAGGAGAAGACUGCGGGUUCGAGUCCCGUACGCAACG [U13C G68C] — higher, 0.877
- GUUCCGUUGGCCUAAUGGUAACGCGUCUCCCUUCUAAGGAGCAGACUGCGGGUUCGAGUCCCGUACGGAACG [G12C C33U A42C] — lower, ≤ 0.5
- GUUCCAUUGGCGUAAUGGUAACGCGUCUCCCUCAUAAGGUGAAGACUGCGGGUUCGAGUCCCGAACGGAACG [G6A C34A A40U U64A] — lower, ≤ 0.5
- GUUCCGUUGGUGUAAUGGUAACGCGCCUCCCUCCUAAGGAGAAGACUGCGGGUUCGAGUCGCGUCCGGAACG [C11U U26C C61G A65C] — lower, ≤ 0.5
- GUUCCGUUGGCGUAAUGGUAACGCGUGUCCCUCCUAAGGAGAAGACUGCGGGUUCGAGUCCUGUUCGGAACG [C27G C62U A65U] — lower, 0.554
- GUUCCGUUAGCGUAAUGGUAACGUGUCUCCCUCCUAAGGUGAAGACUGCGGGUUCGAGUCCCGUACGCAACG [G9A C24U A40U G68C] — lower, ≤ 0.5
